Test results reported in ChEMBL document CHEMBL1122082, “Alkaline phosphatase inhibition by a series of pyrido[2,1-b]quinazolines: A possible relationship with cromolyn-like antiallergy activity” (J Med Chem, 1982).
Active and inactive are the calls of the source. The calls are words filed in the database; no cut-off is given here.

Each compound was assayed on Rattus norvegicus (assay: Percent inhibition of rat passive cutaneous anaphylaxis model after intravenous administration of the 0.5 mg/kg; IA is Inactive). Conditions: at 0.5 mg/kg.
Format: functional, organism-based
Set-up: dose 0.5 mg/kg
Summary of the method: (§1)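 Antiserum dilutions were injected intradermally on the back. 48 h later rats got an i.v. challenge of 1 mg ovalbumin with 0.25% Evans blue in 1 mL saline, with compound dissolved in it, using slight-excess NaHCO3 if needed.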

With O=C(O)c1cccn2c(=O)c3ccccc3nc12 as the compound, how does the inhibition read?
The inhibition was “inactive”.

O=C(O)c1ccc2nccc(=O)n2c1 was tested. Which inhibition did it give?
The inhibition was “inactive”.

How did the inhibition turn out when O=C(O)c1cccn2c(=O)c3cc4ccccc4cc3nc12 was run?
The inhibition was “inactive”.

O=C(O)C1=CN2CC3=C(CCCC3)N=C2C=C1 was tested. Which inhibition did it give?
Its inhibition is “inactive”.

These compounds were tested on Rattus norvegicus (assay: Percent inhibition of rat passive cutaneous anaphylaxis model after intravenous administration of the 0.5 mg/kg). Conditions: not given.
Format: functional
Summary of the method: as §1

Which inhibition in vivo at 0.5 mg/kg does the source give for O=c1c2ccccc2nc2ccc(-c3nn[nH]n3)cn12 here?
The inhibition in vivo at 0.5 mg/kg was 68%.

O=c1c2cc3ccccc3cc2nc2ccc(-c3nn[nH]n3)cn12 was tested. Which inhibition in vivo at 0.5 mg/kg did it give?
Its inhibition in vivo at 0.5 mg/kg is 100%.

For COc1cc2nc3ccc(-c4nn[nH]n4)cn3c(=O)c2cc1OC, which inhibition in vivo at 0.5 mg/kg is on record?
Its inhibition in vivo at 0.5 mg/kg is 100%.

How did the inhibition in vivo at 0.5 mg/kg turn out when Cc1ccc2nc3ccc(-c4nn[nH]n4)cn3c(=O)c2c1 was run?
Its inhibition in vivo at 0.5 mg/kg is 100%.

How did the inhibition in vivo at 0.5 mg/kg turn out when O=C(O)c1ccn2c(=O)c3ccccc3nc2c1 was run?
The inhibition in vivo at 0.5 mg/kg was 26%.

Species: Rattus norvegicus
Assay: Dose required for 50% inhibition of rat passive cutaneous anaphylaxis model
Format: functional
Conditions: not given
Summary of the method: as §1

How did the ED50 turn out when COc1ccc2nc3ccc(-c4nn[nH]n4)cn3c(=O)c2c1 was run?
The ED50 was 0.03 mg/kg.

Which ED50 does the source give for Cc1ccc2nc3ccc(C(=O)O)cn3c(=O)c2c1 here?
Its ED50 is 0.05 mg/kg.

With O=C(O)c1ccc2nc3cc4ccccc4cc3c(=O)n2c1 as the compound, how does the ED50 read?
The ED50 was 0.1 mg/kg.

How did the ED50 turn out when COc1ccc2c(=O)n3cc(-c4nn[nH]n4)ccc3nc2c1 was run?
The ED50 was 0.5 mg/kg.

Which ED50 does the source give for COc1ccc2nc3ccc(C(=O)O)cn3c(=O)c2c1 here?
The ED50 was 0.05 mg/kg.

COc1cc2nc3ccc(C(=O)O)cn3c(=O)c2cc1OC was tested. Which ED50 did it give?
Its ED50 is 0.05 mg/kg.

How did the ED50 turn out when O=C(O)c1ccc2nc3ccc(O)cc3c(=O)n2c1 was run?
Its ED50 is 0.05 mg/kg.

Which ED50 does the source give for O=C(O)c1ccc2nc3ccccc3c(=O)n2c1 here?
Its ED50 is 0.5 mg/kg.
